Assay results from ChEMBL document CHEMBL1147872, “Syntheses of new tetrasubstituted thiophenes as novel anti-inflammatory agents” (Eur J Med Chem, 2007).
≈ marks a conversion by molar mass, not a printed value. Calls of active or inactive are those of the source. The calls are words filed in the database; no cut-off is given here.

How the values were obtained:
Assay type in all cases: functional
Mus musculus = experiment: Analgesic activity in Albino mouse assessed as protection against acetic acid-induced writhing at 10 mg/kg, ip within 30 mins; conditions: route intraperitoneal
How it was run: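 Mice (20–25 g, either sex) starved 16 h, six per group, given 10 mg/kg i.p.; vehicle control received 1% DMSO at 0.5 ml/100 g. After 1 h, 0.1 ml of 3% acetic acid was given. Writhes were counted over 30 min, and the group mean was expressed as % inhibition versus control. Student's t-test was used.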

[1] = Antioxidant activity assessed as nitric oxide radical scavenging activity at 20 ug/ml after 150 mins
How it was run: (§1)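 Sodium nitroprusside (10 mmol) in PBS at physiological pH was incubated with sample at 25 °C for 150 min in a 3 ml reaction. Aliquots taken every 30 min were mixed 1:1 with Griess reagent (1% sulphanilamide, 0.1% naphthylethylenediamine in 2% H3PO4), and absorbance was read at 546 nm. Runs were done in triplicate, and % scavenging was calculated against the blank.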

Rattus norvegicus [2] = experiment: Antiinflammatory activity in Albino rat assessed as protection against carrageenan-induced hind paw oedema at 10 mg/kg, po after 3 hrs
How it was run: (§2)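 Rats (150–250 g, either sex) were fasted 18 h and grouped in sixes. Compounds or standards were given orally as a suspension in 5% DMSO. After 1 h, 0.1 ml of 1% carrageenin was injected subplantar into the right hind paw. Paw volume was read by mercury plethysmometer at once and at 3 h. % protection = 100(1−Vt/Vc) versus vehicle.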

[3] = Antioxidant activity assessed as nitric oxide radical scavenging activity at 25 ug/ml after 150 mins; how it was run: as §1
[4] = Inhibition of nitric oxide radical scavenging activity; how it was run: as §1
[5] = Antioxidant activity assessed as nitric oxide radical scavenging activity at 5 ug/ml after 150 mins; how it was run: as §1
Rattus norvegicus [6] = experiment: Antiinflammatory activity in Albino rat assessed as protection against carrageenan-induced hind paw oedema at 20 mg/kg, po after 3 hrs; how it was run: as §2
Rattus norvegicus [7] = experiment: Antiinflammatory activity in Albino rat assessed as protection against carrageenan-induced hind paw oedema at 40 mg/kg, po after 3 hrs; how it was run: as §2
[8] = Antioxidant activity assessed as nitric oxide radical scavenging activity at 30 ug/ml after 150 mins; how it was run: as §1
[9] = Antioxidant activity assessed as nitric oxide radical scavenging activity at 15 ug/ml after 150 mins; how it was run: as §1
[10] = Antioxidant activity assessed as nitric oxide radical scavenging activity at 10 ug/ml after 150 mins; how it was run: as §1
[11] = Antioxidant activity assessed as nitric oxide radical scavenging activity at 35 ug/ml after 150 mins; how it was run: as §1

| Structure (SMILES) | Activity (Mus musculus) [%] | Activity [1] | Activity (Rattus norvegicus [2]) [%] | Activity [3] | Activity [4] | Activity [5] | Activity (Rattus norvegicus [6]) [%] | Activity (Rattus norvegicus [7]) [%] | Activity [8] | Activity [9] | Activity [10] | Activity [11] | IC50 [4] [mg/L] |
| --- | --- | --- | --- | --- | --- | --- | --- | --- | --- | --- | --- | --- | --- |
| Cc1ccc(C(=O)c2sc(Nc3ccc(Cl)cc3)c(C(=O)O)c2C)cc1 | 24 | inactive | 63 | inactive | inactive | inactive | 68 | 59 | inactive | inactive | inactive | inactive | – |
| Cc1ccc(C(=O)c2sc(Nc3ccc(F)cc3)c(C(=O)O)c2C)cc1 | 22 | inactive | 38 | inactive | inactive | inactive | 44 | 42 | inactive | inactive | inactive | inactive | – |
| COC(=O)c1c(Nc2ccc(Cl)cc2)sc(/C(=N\O)c2ccc(C)cc2)c1C | – | – | 13 | – | – | – | 29 | 42 | – | – | – | – | – |
| COC(=O)c1c(Nc2ccc(F)cc2)sc(/C(=N/O)c2ccc(OC)cc2)c1C | – | – | 20 | – | – | – | 25 | 30 | – | – | – | – | – |
| COC(=O)c1c(Nc2ccccc2)sc(C(=O)c2ccc(C)cc2)c1C | 27 | 6.06% | 43 | 8.16% | – | 2.08% | 49 | 53 | 9.35% | 4.59% | 3.16% | 10.2% | 171.43 (≈ 469 µM) |
| COC(=O)c1c(Nc2ccc(C)cc2)sc(C(=O)c2ccc(C)cc2)c1C | 22 | inactive | 32 | inactive | inactive | inactive | 36 | 37 | inactive | inactive | inactive | inactive | – |
| Cc1ccc(Nc2sc(C(=O)c3ccc(C)cc3)c(C)c2C(=O)O)cc1 | 18 | inactive | 35 | inactive | inactive | inactive | 38 | 38 | inactive | inactive | inactive | inactive | – |
| COc1ccc(C(=O)c2sc(Nc3ccc(C)cc3)c(C(=O)O)c2C)cc1 | 26 | inactive | 56 | inactive | inactive | inactive | 63 | 62 | inactive | inactive | inactive | inactive | – |
| COc1ccc(Nc2sc(C(=O)c3ccc(OC)cc3)c(C)c2C(=O)O)cc1 | 22 | 32.5% | 72 | 38.5% | – | 20.1% | 75 | 69 | 41.2% | 30.6% | 23.5% | 51% | 36.57 (≈ 92 µM) |
| COc1ccc(C(=O)c2sc(Nc3ccc(Cl)cc3)c(C(=O)O)c2C)cc1 | 30 | inactive | 49 | inactive | inactive | inactive | 49 | 43 | inactive | inactive | inactive | inactive | – |
| COC(=O)c1c(Nc2ccc(F)cc2)sc(C(=O)c2ccc(OC)cc2)c1C | 40 | 18.1% | 36 | 20.2% | – | 5.28% | 53 | 58 | 23.2% | 15.2% | 14% | 25.6% | 74.17 (≈ 186 µM) |
| COc1ccc(C(=O)c2sc(Nc3ccccc3)c(C(=O)O)c2C)cc1 | 30 | 41.2% | 79 | 52.6% | – | 19.6% | 80 | 70 | 59.5% | 36.5% | 24.7% | 61.2% | 25.2 (≈ 68.6 µM) |
| COC(=O)c1c(Nc2ccccc2)sc(/C(=N/O)c2ccc(C)cc2)c1C | – | – | 13 | – | – | – | 21 | 30 | – | – | – | – | – |
| COC(=O)c1c(Nc2ccc(Cl)cc2)sc(C(=O)c2ccc(C)cc2)c1C | 43 | inactive | 34 | inactive | inactive | inactive | 66 | 26 | inactive | inactive | inactive | inactive | – |
| COC(=O)c1c(Nc2ccc(Cl)cc2)sc(/C(=N/O)c2ccc(OC)cc2)c1C | – | – | 3 | – | – | – | 12 | 30 | – | – | – | – | – |
| COc1ccc(C(=O)c2sc(Nc3ccc(F)cc3)c(C(=O)O)c2C)cc1 | 28 | 3.58% | 57 | 8.36% | – | 0.1% | 57 | 54 | 10.5% | 1.98% | 0.98% | 12.8% | 118.32 (≈ 307 µM) |
| Cc1ccc(C(=O)c2sc(Nc3ccccc3)c(C(=O)O)c2C)cc1 | 17 | 2.68% | 45 | 4.35% | – | 0.26% | 47 | 42 | 5.13% | 1.25% | 0.85% | 5.55% | 259.47 (≈ 738 µM) |
| COC(=O)c1c(Nc2ccc(C)cc2)sc(C(=O)c2ccc(OC)cc2)c1C | 45 | inactive | 50 | inactive | inactive | inactive | 63 | 70 | inactive | inactive | inactive | inactive | – |
| COC(=O)c1c(Nc2ccccc2)sc(C(=O)c2ccc(OC)cc2)c1C | 55 | 32.4% | 69 | 36.9% | – | 13.3% | 70 | 73 | 48.1% | 28.6% | 18% | 63% | 30.08 (≈ 78.9 µM) |
| CC(C)Cc1ccc(C(C)C(=O)O)cc1 (stereo unspecified) [IBUPROFEN] | 60 | – | – | – | – | – | 33 | – | – | – | – | – | – |
| COC(=O)c1c(Nc2ccc(F)cc2)sc(C(=O)c2ccc(C)cc2)c1C | 37 | inactive | 38 | inactive | inactive | inactive | 46 | 23 | inactive | inactive | inactive | inactive | – |
| COC(=O)c1c(Nc2ccc(Cl)cc2)sc(C(=O)c2ccc(OC)cc2)c1C | 60 | inactive | 42 | inactive | inactive | inactive | 40 | 39 | inactive | inactive | inactive | inactive | – |
| COC(=O)c1c(Nc2ccc(C)cc2)sc(/C(=N/O)c2ccc(OC)cc2)c1C | – | – | 22 | – | – | – | 27 | 30 | – | – | – | – | – |
| COC(=O)c1c(Nc2ccc(OC)cc2)sc(C(=O)c2ccc(OC)cc2)c1C | 40 | 12% | 71 | 15.4% | – | 4.29% | 72 | 76 | 20.5% | 7.8% | 5.9% | 25.1% | 72.21 (≈ 175 µM) |
| COC(=O)c1c(Nc2ccccc2)sc(/C(=N/O)c2ccc(OC)cc2)c1C | – | – | 5 | – | – | – | 38 | 34 | – | – | – | – | – |
